# Legend:
# [1] = test system: plasmid (pBR322) DNA; assay: Electrophoresis mobility shift assay with plasmid DNA; assay type: binding; details: metal/DNAbp ratios 0.25-2.0; 37 °C, 20 h
# Method in brief: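 Supercoiled pBR322 (20 μg/mL) in 5 mM Tris/HCl, 50 mM NaClO4, pH 7.39, incubated with test compound at […] metal complex:DNAbp ratios for 20 h at 37 °C in the dark. Untreated DNA and cisplatin-DNA were the controls. Samples were run on 1% agarose in TAE for 1.5 h at 80 V and stained with GelRed for 30 min. Read-out: ratio at which the two plasmid forms coalesce.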
# [2] = test system: human ovarian cancer A2780 cell line; details: read-out: IC50 A2780; cisplatin dissolved in H2O; ref [18]; cited from earlier work
# [3] = test system: A2780cisR (cisplatin resistant variant of A2780); details: read-out: IC50 A2780cisR; cisplatin dissolved in H2O; ref [18]; cited from earlier work
# [4] = test system: human breast cancer cell line MCF7; details: read-out: IC50 MCF7; cisplatin dissolved in H2O; ref [18]; cited from earlier work
# [5] = test system: non-tumorigenic human embryonic kidney cells HEK293T; details: read-out: IC50 HEK-293T; cisplatin dissolved in H2O; ref [18]; cited from earlier work
# [6] = Stability in solution by 31P{1H} NMR in deuterated solvents; assay type: physicochemical
Molecule,effect on electrophoretic mobility of pBR322 plasmid forms [1],IC50 [2] [µM],IC50 [3] [µM],IC50 [4] [µM],IC50 [5] [µM],half-life in d6-DMSO solution [6]
N.N.[Cl][Pt][Cl] [cisplatin],decrease in mobility of the CCC form and an increase in mobility of the OC form,1.9 ± 0.6,35 ± 7,20 ± 3,11 ± 2.9,
[{Cp-P(Ph2)=NH-Ph}2Fe](AuCl4)2 [compound 4],,,,,,weeks

# From PMC3880617 (Journal of medicinal chemistry, 2013)
